Data reported in ChEMBL document CHEMBL1132188, “Probes for narcotic receptor mediated phenomena. 26. Synthesis and biological evaluation of diarylmethylpiperazines and diarylmethylpiperidines as novel, nonpeptidic delta opioid receptor ligands” (J Med Chem, 1999).
pIC50, pKi: −log10 of the molar value.

Experiments:
[1] = biological target: T1, Delta-type opioid receptor (Rattus norvegicus, UniProt P33533); test: In vitro binding affinity to Opioid receptor delta 1 in rat brain membranes by [3H]DADLE (Tyr-D-Ala-Gly-Phe-D-Leu) displacement.; assay type: cell membranes
Method in brief: (§1)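 [3H]DADLE (2 nM) was bound to daily-prepared rat brain membranes for 2 h at 25 °C in 50 mM Tris-HCl pH 7.4 with 100 mM choline chloride, 3 mM MnCl2, DAMGO to block mu sites, and protease inhibitor cocktail. Nonspecific binding was defined with 20 µM levallorphan. Ten drug concentrations were run twice. Ki from IC50 by Cheng–Prusoff.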

[2] = biological target: T2, Kappa-type opioid receptor (Cavia porcellus, UniProt P41144); test: In vitro radioligand binding assay, for inhibition of [3H]U-69593 binding to Opioid receptor kappa 1, in guinea pig brain membranes, at highest concentration of 8000 nM tested; assay type: cell membranes
Method in brief: (§2)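 Guinea pig brain membranes were homogenised in ice-cold 10 mM Tris-HCl pH 7.0, centrifuged twice at 30000g, and resuspended in 50 mM Tris-HCl pH 7.4. [3H]U69,593 (2 nM) was incubated 2 h at 25 °C with protease inhibitor cocktail and 1 µg/mL captopril. Nonspecific binding was defined with 1 µM U69,593. Ten drug concentrations were run twice. Ki = IC50/(1+[L]/Kd).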

[3] = biological target: T3, Mu-type opioid receptor (Rattus norvegicus, UniProt P33535); test: In vitro radioligand binding assay, for inhibition of [3H]DAMGO (Tyr-D-Ala-Gly-(Me)-Phe-Gly-ol) binding to Opioid receptor mu 1 in rat brain membranes at highest concentration of 6300 nM tested; assay type: cell membranes
Method in brief: (§3)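 Rat brain membranes prepared daily: homogenised in ice-cold 10 mM Tris-HCl pH 7.0, centrifuged twice at 30000g for 10 min, resuspended in 50 mM Tris-HCl pH 7.4. Incubation 2 h at 25 °C in 50 mM Tris-HCl pH 7.4 with protease inhibitor cocktail. Nonspecific binding was defined with 20 µM levallorphan. Ten drug concentrations were run twice. Ki = IC50/(1+[L]/Kd).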

[4] = Ki ratio of mu to delta receptor
[5] = biological target: T3, Mu-type opioid receptor; test: In vitro radioligand binding assay, for inhibition of [3H]DAMGO (Tyr-D-Ala-Gly-(Me)-Phe-Gly-ol) binding to Opioid receptor mu 1 in rat brain membranes at highest concentration of 6800 nM tested; assay type: cell membranes; method in brief: as §3
[6] = biological target: Delta-type opioid receptor (Mus musculus, UniProt P32300); test: Agonist activity using electrically induced smooth muscle contraction of mouse vas deferens.; assay type: functional
[7] = biological target: T2, Kappa-type opioid receptor; test: In vitro radioligand binding assay, for inhibition of [3H]U-69593 binding to Opioid receptor kappa 1, in guinea pig brain membranes.; assay type: cell membranes; method in brief: as §2
[8] = biological target: Mu-type opioid receptor (Cavia porcellus, UniProt P97266); test: Agonist activity using strips of guinea pig ileum longitudinal muscle myenteric plexus.; assay type: functional, tissue-based
Method in brief: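 Longitudinal muscle–myenteric plexus strips from male Hartley guinea pigs (250–500 g) at 1 g tension in Krebs bicarbonate, 37 °C, 95% O2/5% CO2. Transmural stimulation at 0.1 Hz, 0.4 ms pulses, supramaximal voltage. Cumulative agonist doses; % inhibition of contraction height. IC50 by nonlinear least squares.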

[9] = biological target: T3, Mu-type opioid receptor; test: In vitro radioligand binding assay, for inhibition of [3H]DAMGO (Tyr-D-Ala-Gly-(Me)-Phe-Gly-ol) binding to Opioid receptor mu 1 in rat brain membranes.; assay type: cell membranes; method in brief: as §3
[10] = IC50 ratio of mu to delta receptor
[11] = biological target: T2, Kappa-type opioid receptor; test: In vitro radioligand binding assay, for inhibition of [3H]U-69593 binding to Opioid receptor kappa 1, in guinea pig brain membranes, at highest concentration of 7000 nM tested; assay type: cell membranes; method in brief: as §2
[12] = biological target: T1, Delta-type opioid receptor; test: In vitro radioligand binding assay, for inhibition of [3H]DADLE (Tyr-D-Ala-Gly-Phe-D-Leu) binding to Opioid receptor delta 1, in rat brain membranes at highest concentration of 1700 nM tested; assay type: cell membranes; method in brief: as §1
[13] = biological target: T3, Mu-type opioid receptor; test: In vitro radioligand binding assay, for inhibition of [3H]-DAMGO (Tyr-D-Ala-Gly-(Me)-Phe-Gly-ol) binding to Opioid receptor mu 1 in rat brain membranes at highest concentration of 6600 nM tested; assay type: cell membranes; method in brief: as §3
[14] = biological target: T3, Mu-type opioid receptor; test: In vitro radioligand binding assay, for inhibition of [3H]DAMGO (Tyr-D-Ala-Gly-(Me)-Phe-Gly-ol) binding to Opioid receptor mu 1 in rat brain membranes at highest concentration of 5600 nM tested; assay type: cell membranes; method in brief: as §3

Mu-type opioid receptor (Cavia porcellus, UniProt P97266), sequence (P97266 whole entry): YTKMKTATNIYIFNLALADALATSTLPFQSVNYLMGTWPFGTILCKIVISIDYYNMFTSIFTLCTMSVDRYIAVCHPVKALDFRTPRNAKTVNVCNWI
T2 sequence (P41144 whole entry): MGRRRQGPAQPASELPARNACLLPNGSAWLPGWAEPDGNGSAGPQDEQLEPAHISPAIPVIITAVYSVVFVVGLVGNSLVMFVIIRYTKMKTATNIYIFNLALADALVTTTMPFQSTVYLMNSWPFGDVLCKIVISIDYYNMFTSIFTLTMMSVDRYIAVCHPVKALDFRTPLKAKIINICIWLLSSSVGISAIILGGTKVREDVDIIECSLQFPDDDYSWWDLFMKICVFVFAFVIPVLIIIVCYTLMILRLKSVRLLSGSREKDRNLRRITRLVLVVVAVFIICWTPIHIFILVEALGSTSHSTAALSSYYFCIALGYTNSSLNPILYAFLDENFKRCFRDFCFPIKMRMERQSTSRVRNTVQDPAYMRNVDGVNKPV
Delta-type opioid receptor (Mus musculus, UniProt P32300), sequence (P32300 whole entry): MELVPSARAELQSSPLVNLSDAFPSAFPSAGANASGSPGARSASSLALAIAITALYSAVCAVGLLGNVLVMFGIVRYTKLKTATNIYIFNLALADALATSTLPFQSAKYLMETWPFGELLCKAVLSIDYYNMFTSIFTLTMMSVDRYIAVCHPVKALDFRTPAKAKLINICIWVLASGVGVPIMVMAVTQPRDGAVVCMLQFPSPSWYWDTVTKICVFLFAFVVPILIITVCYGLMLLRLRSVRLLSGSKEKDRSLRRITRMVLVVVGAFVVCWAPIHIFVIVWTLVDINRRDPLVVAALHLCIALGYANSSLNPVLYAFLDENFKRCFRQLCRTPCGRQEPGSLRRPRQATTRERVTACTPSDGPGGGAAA
T3 sequence (P33535 whole entry): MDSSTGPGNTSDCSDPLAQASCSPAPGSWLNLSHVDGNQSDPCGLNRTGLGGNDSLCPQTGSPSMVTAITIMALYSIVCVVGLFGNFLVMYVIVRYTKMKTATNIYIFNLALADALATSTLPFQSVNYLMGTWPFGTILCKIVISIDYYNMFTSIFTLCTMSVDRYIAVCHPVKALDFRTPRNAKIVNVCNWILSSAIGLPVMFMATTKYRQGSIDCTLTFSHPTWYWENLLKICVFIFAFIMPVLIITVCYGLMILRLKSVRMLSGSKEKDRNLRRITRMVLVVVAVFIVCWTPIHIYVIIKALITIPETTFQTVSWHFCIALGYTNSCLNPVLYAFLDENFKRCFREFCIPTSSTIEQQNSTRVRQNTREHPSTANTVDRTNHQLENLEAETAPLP
T1 sequence (P33533 whole entry): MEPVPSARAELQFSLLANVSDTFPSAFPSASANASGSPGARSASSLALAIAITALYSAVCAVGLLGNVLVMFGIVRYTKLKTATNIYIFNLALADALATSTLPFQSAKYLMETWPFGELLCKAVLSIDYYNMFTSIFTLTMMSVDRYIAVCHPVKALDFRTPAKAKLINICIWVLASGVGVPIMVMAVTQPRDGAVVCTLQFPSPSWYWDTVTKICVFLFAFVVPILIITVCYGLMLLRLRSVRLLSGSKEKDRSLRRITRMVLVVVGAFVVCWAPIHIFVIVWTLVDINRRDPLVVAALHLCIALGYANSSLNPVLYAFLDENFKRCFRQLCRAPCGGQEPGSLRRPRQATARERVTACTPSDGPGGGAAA

Row | Compound | pKi [1] | pKi [2] | Ki ratio [4] | pKi [5] | other results
1 | CCN(CC)C(=O)c1ccc(C(c2cccc(OC)c2)C2CCNCC2)cc1 (stereo not drawn) | 7.70 | 5.00 | > 300 |  | pKi [3]: 5.00
2 | CCN(CC)C(=O)c1ccc(C(c2cccc(OC)c2)C2CCN(C)CC2)cc1 (stereo not drawn) | 6.48 | 5.00 | > 15 |  | pKi [3]: 5.00
3 | CCN(CC)C(=O)c1ccc(C(c2cccc(OC)c2)N(C)CCN(C)C)cc1 (stereo not drawn) | 6.61 | 5.00 | > 20 | 5.00 | 
4 | C=CCN1CCN(C(c2ccc(C(=O)N(CC)CC)cc2)c2cccc(OC)c2)CC1 (stereo not drawn) | 7.57 |  | > 230 |  | pIC50 [6]: 7.48; pKi [7]: 5.00; pIC50 [8]: 4.69; pKi [9]: 5.00; Ratio [10]: 610
5 | CCCN1CCN(C(c2ccccc2)c2ccc(C(=O)N(CC)CC)cc2)CC1 (stereo not drawn) | 7.35 |  | > 150 | 5.00 | pKi [11]: 5.00
6 | CCN(CC)C(=O)c1ccc(C(c2ccccc2)N2CCCCC2)cc1 (stereo not drawn) |  |  | > 4 | 5.00 | pKi [12]: 5.52; pKi [11]: 5.00
7 | CCN(CC)C(=O)c1ccc(C(=C2CCN(Cc3ccccc3)CC2)c2cccc(OC)c2)cc1 | 7.92 |  | > 500 |  | pKi [7]: 5.12; pKi [3]: 5.00
8 | CCN(CC)C(=O)c1ccc(C(=C2CCNCC2)c2cccc(OC)c2)cc1 | 8.30 | 5.00 | > 1200 |  | pIC50 [6]: 6.90; pIC50 [8]: 4.56; pKi [3]: 5.00; Ratio [10]: 220
9 | C=CCN1CCN(C(c2ccccc2)c2ccc(C(=O)N(CC)CC)cc2)CC1 (stereo not drawn) | 7.98 |  | > 600 |  | pKi [13]: 5.00
10 | CCN(CC)C(=O)c1ccc(C(NCCN(C)C)c2cccc(OC)c2)cc1 (stereo not drawn) | 6.21 | 5.00 | > 10 | 5.00 | 
11 | CCN(CC)C(=O)c1ccc(C(OCCN(C)C)c2cccc(OC)c2)cc1 (stereo not drawn) | 6.59 | 5.00 | > 20 | 5.00 | 
12 | C=CCN1C[C@H](C)N([C@@H](c2ccccc2)c2ccc(C(=O)N(CC)CC)cc2)C[C@H]1C | 9.30 |  | > 3600 |  | pKi [7]: 5.52; pKi [9]: 5.52; Ratio [10]: 813
13 | C=CCN1CCC(C(c2ccc(C(=O)N(CC)CC)cc2)c2cccc(OC)c2)CC1 (stereo not drawn) | 7.57 | 5.00 | > 200 |  | pKi [3]: 5.00
14 | CCN(CC)C(=O)c1ccc(C(c2ccccc2)N2CCN(Cc3ccccc3)CC2)cc1 (stereo not drawn) | 8.83 |  | > 4500 | 5.00 | pIC50 [6]: 7.59; pKi [11]: 5.70; pIC50 [8]: 5.01; Ratio [10]: 382
15 | C=CCN1C[C@H](C)N([C@H](c2ccc(C(=O)N(CC)CC)cc2)c2cccc(OC)c2)C[C@H]1C [SNC-80] |  |  |  |  | pKi [7]: 4.93; pKi [9]: 5.40
16 | CCN(CC)C(=O)c1ccc(C(c2ccccc2)N2CCOCC2)cc1 (stereo not drawn) |  |  | > 4 | 5.00 | pKi [12]: 5.52; pKi [11]: 5.00
17 | CCN(CC)C(=O)c1ccc(C(c2ccccc2)N2CCNCC2)cc1 (stereo not drawn) | 8.31 |  | > 1400 | 5.00 | 
18 | CCN(CC)C(=O)c1ccc(C(c2ccccc2)N2CCN(C)CC2)cc1 (stereo not drawn) | 7.36 |  | > 130 |  | pKi [11]: 5.00; pKi [14]: 5.00
